Screens deposited in PubChem BioAssay by several laboratories.
Shown are actives, neighbours in structure and some others; about 2.4% of the full set was active somewhere.
Apaf-1 inh: human Apaf-1 inhibition | reconstituted apoptosome caspase-3 activity, DEVD-Rh110 fluorescence | O14727 | inhibition, % at 20 µM | hit rate 0.71% among 330,000; active = inhibition of at least 40% at 20 µM
Target sequence (O14727 whole entry, looked up): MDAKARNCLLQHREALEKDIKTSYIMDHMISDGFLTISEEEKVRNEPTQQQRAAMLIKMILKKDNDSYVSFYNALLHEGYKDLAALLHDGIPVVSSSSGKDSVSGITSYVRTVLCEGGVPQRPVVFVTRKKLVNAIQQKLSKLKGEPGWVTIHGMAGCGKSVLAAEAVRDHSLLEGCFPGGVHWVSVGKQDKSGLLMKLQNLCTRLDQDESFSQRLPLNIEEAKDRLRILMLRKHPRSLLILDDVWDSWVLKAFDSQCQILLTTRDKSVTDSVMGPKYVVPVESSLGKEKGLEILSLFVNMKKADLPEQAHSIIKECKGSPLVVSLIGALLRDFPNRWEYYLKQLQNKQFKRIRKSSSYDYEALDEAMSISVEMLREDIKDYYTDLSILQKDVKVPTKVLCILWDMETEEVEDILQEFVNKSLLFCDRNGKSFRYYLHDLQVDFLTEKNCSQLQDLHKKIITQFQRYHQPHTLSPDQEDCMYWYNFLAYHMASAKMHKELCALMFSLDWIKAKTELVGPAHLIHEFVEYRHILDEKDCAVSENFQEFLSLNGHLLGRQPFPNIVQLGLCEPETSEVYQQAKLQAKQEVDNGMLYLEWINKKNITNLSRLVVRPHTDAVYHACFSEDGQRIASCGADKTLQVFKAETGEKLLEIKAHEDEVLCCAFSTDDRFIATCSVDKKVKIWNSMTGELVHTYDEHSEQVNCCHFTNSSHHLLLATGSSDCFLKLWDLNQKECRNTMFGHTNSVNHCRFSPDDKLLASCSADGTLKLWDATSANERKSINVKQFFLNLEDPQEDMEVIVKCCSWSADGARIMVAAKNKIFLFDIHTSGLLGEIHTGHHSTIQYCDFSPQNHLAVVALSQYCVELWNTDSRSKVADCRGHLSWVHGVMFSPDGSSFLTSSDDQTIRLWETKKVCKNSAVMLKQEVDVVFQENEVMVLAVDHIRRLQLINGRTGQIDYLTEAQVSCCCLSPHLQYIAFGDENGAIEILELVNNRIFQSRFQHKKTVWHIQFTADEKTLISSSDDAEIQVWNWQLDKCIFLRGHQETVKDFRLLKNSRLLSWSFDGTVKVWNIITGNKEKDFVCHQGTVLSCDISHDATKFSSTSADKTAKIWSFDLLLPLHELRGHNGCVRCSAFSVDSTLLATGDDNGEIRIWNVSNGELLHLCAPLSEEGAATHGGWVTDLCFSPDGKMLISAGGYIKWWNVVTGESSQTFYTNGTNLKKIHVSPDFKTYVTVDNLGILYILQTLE
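Medium: Hepes buffer, pH 7.5 / System: biochemical Apaf-1 apoptosome reconstitution / Measured by: Rh110 fluorescence, excitation 480 nm, emission 540 nm / Times: compound with Apaf-1, dATP, procaspase-3 30 min, then 50 min reaction, room temperature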
TDP2 inh: TDP2 (human) inhibition, absorbance primary screen | O95551 | recombinant TDP2, T5PNP hydrolysis, p-nitrophenol absorbance 415 nm | inhibition, % at 12.8 µM | hit rate 0.34% among 370,000 | AID 720702;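 active = inhibition above the mean of all tested compounds plus 3 SD, set per campaign, cut at about 25% in these data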
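Incubation: 2 h at 37 °C; Test system: recombinant human TDP2; Quantity: enzyme 120 nM; Read-out basis: percent inhibition; Medium: 50 mM Tris-HCl pH 7.5 with Mg2+, KCl, DTT, BSA; Repeats: single replicate; Compound: 12.8 µM single point, 1% DMSO; Signal: epi absorbance; Reagent: 5 mM T5PNP chromogenic substrate; Benchmarks: no-enzyme high, DMSO-plus-enzyme low.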
TCR CD3 inh: blocks the human TCR-CD3 interaction; TAMRA-labeled TCR probe fluorescence, biochemical; inhibition, % at 9.4 µM; hit rate 0.37% among 360,000; AID 651800; in the data active = inhibition above about 19%;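 also: recombinant mutant TCR 2C K166C tagged with TAMRA read by polarization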
GSTO1 inh: counter-screen for RBBP9 inhibitors: inhibitors of human GSTO1 | P78417 | recombinant GSTO1, activity-based probe fluorescence polarization | inhibition, % at 5.96 µM | hit rate 1.1% among 300,000;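 active = inhibition above the campaign mean inhibition plus 3 SD, cut at about 35% in these data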
SIAE inh: inhibitors of human sialic acid acetylesterase SIAE; Q9HAT2; SIAE FP-Rh probe binding, fluorescence polarization; inhibition, % at 9.66 µM; hit rate 0.69% among 370,000; AID 1053197;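 active = inhibition above a cutoff: mean of compounds within the control limits plus 3 SD of those, cut at about 17% in these data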
PAD4 inh: inhibitors of human PAD4. Q9UM07. recombinant PAD4, RCA probe fluorescence polarization. inhibition, % at 6.36 µM. hit rate 0.41% among 330,000. AID 485272;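 active = percent inhibition above a cutoff equal to the mean of all tested compounds plus 3 SD, cut at about 15% in these data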
GSTO1 confirm: confirmation of human GSTO1 inhibitors; shares compounds with GSTO1 inh; recombinant GSTO1, probe fluorescence polarization; inhibition, % at 5.96 µM; hit rate 54% among 2,400;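 active = inhibition above the primary screen's cutoff, its mean inhibition plus 3 SD, cut at about 35% in these data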;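 also: loss of polarization as inhibitors block binding of rhodamine sulfonate ester activity probe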
GSTO1 recomb ABPP: blocks recombinant human glutathione S-transferase omega 1. hit rate 30% among 130. shares compounds with GSTO1 inh. recombinant GSTO1, gel ABPP SE-Rh probe fluorescence. inhibition, % at 1 µM;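 active = inhibition of the enzyme GSTO1 above about 75%, limit read from the data; inactive = inhibition below that limit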
Numbers stand for hits; n = inactive; x = no result given.

SMILES	Apaf-1 inh	TDP2 inh	TCR CD3 inh	GSTO1 inh	SIAE inh	PAD4 inh	GSTO1 confirm	others
O=C(CNC(=O)c1cccnc1)N=Nc1c(O)[nH]c2c(Br)cc(Br)cc12	n	n	n	85	n	n	41
Nc1ccc(N(c2ccccc2)c2ccc(N)cc2)cc1	n	n	n	43.1	n	n	n
CCn1c(CSc2nnc(-c3cccnc3)n2-c2ccccc2C)nc2cc(C(=O)O)ccc21	n	x	x	69	x	53	59
CC1CC(=O)c2c(cc3c(-c4c(O)cc(O)c5c(O)c6c(cc45)OC(C)CC6=O)c(O)cc(O)c3c2O)O1 (stereo not drawn)	62.5	x	x	62.0	x	n	73.1
Cc1ccc([C@H]2N[C@]3(CCCN(Cc4cccn4C)C3=O)[C@H]3C(=O)N(C)C(=O)[C@@H]23)cc1	x	n	n	x	n	x	x
COc1ccc(/C=N/NC(=O)CSCc2ccc([N+](=O)[O-])cc2)cc1OC	n	n	n	n	n	n	x
CC(C)C(NC(=O)/C=C/c1ccc(F)cc1)C(C)C	n	n	n	n	n	n	x
O=C(CCl)N1c2ccccc2CCc2ccccc21	n	n	n	69	n	n	85	GSTO1 recomb ABPP=n
O=C(NCC(=O)N(Cc1ccco1)C(C(=O)NC1CCCCC1)c1ccncc1)c1cccs1 (stereo not drawn)	n	n	n	n	n	n	x
CC(=O)c1c(C)oc2ccc(OCc3ccccc3)cc12	n	n	n	x	n	x	x
CN(C)c1ccc(CC2C(=O)Nc3ccccc32)cc1 (stereo not drawn)	n	n	n	48.5	n	n	n
O=[N+]([O-])c1ccc(-c2ccc(C=Nc3cccc4ccccc34)o2)cc1	46	n	n	63	n	24	n
N#CC(=C=[N-])c1nc2ccccc2nc1-[n+]1cccc(NC(=O)c2cccs2)c1	n	n	n	54.4	n	n	n
CCOC(=O)c1ccc(CC(=O)c2oc3cc(O)ccc3c2C)o1	n	n	n	n	n	n	x
CCCN1C2CCCC1CC(NC(=O)c1cc(OC)cc(OC)c1)C2 (stereo not drawn)	n	n	n	n	n	n	x
Cc1ccccc1NC(=O)CSc1nnc(-c2ccco2)c(-c2ccco2)n1	n	x	x	54.5	x	n	n
CCNc1nc(NCC)n2c(SCC(=O)c3ccc(C(C)C)cc3)nnc2n1	n	n	n	95	n	n	87
COc1cc(COc2ccc3c(C)c(Cc4ccccc4)c(=O)oc3c2C)cc(OC)c1OC	n	n	n	n	n	n	x
Nc1ccc(N)c(C(=O)O)c1	67	x	x	57	x	n	n
CC(C)c1onc(C(=O)NCc2cccs2)c1[N+](=O)[O-]	n	n	n	41	n	n	n
CCN(CC)c1ccc(NS(=O)(=O)c2ccc(OC)cc2)cc1	n	n	n	56	n	n	56
O=C(CCl)N(Cc1ccccc1)c1ccccc1	n	n	n	93	n	n	96	GSTO1 recomb ABPP=n
O=C(Nc1cccc(C(F)(F)F)c1)C1=CC=CN2CCS(=O)(=O)N=C12	n	n	n	x	n	n	x
CC1CCC(=NNC(=O)c2ccccc2-n2cccc2)CC1 (stereo not drawn)	n	n	n	n	n	n	x
CC(=O)Nc1ccc(OCC(O)Cn2nc(C)c(C(C)=O)c2C)cc1 (stereo not drawn)	n	n	n	n	n	n	x
SMILES	Apaf-1 inh	TDP2 inh	TCR CD3 inh	GSTO1 inh	SIAE inh	PAD4 inh	GSTO1 confirm	others
CC(=O)Nc1nc(-c2ccc(Cl)cc2)nc(C)c1C(C)=O	n	n	n	43.8	n	n	n
C/C(=N\Nc1nc2ccccc2c(=O)n1O)c1ccco1	n	n	20.1	67.4	n	n	n
Oc1ccc(-c2csc(-c3ccccc3)n2)cc1O	n	n	n	38.5	n	n	n
CN(CC(=O)Nc1cccc(F)c1)C(=O)c1ccc(OCc2ccccc2)cc1	n	n	n	x	n	n	x
O=C(NCC1CCCO1)NC1(C(F)(F)F)Oc2ccccc2O1 (stereo not drawn)	n	n	n	52.3	n	n	n
CS(=O)(=O)c1ccc2c(c1)sc1nc(=O)c(/C=C3/C=CC(=O)C(O)=C3)c(N)n12	n	n	n	43.6	n	n	n
O=C1CCN(Cc2ccccc2)CCN1[C@H](COc1ccccc1)c1ccccc1	n	n	n	83	n	n	n
O=C(O)c1cccc(S(=O)(=O)Nc2cccc(S(=O)(=O)N3CCCCCC3)c2)c1	n	n	n	n	n	n	x
O=C(c1[nH]ncc1-c1cccc(Br)c1)C1CO1 (stereo not drawn)	n	n	n	82.1	n	n	89.7	GSTO1 recomb ABPP=n
O=C(NCc1ccccc1)C1C(c2ccccc2)=Nc2ccccc2N1C(=O)c1cnccn1 (stereo not drawn)	x	n	n	x	n	x	x
N#CC(=C=[N-])c1nc2ccccc2nc1-[n+]1cccc(NC(=O)c2ccccc2)c1	n	n	n	59.0	n	n	n
S=C(NCCc1c[nH]c2ccccc12)NC1CCCCC1	n	n	n	51	n	n	n
CC1Oc2ccccc2N(CC(=O)N2CCCc3ccccc32)C1=O (stereo not drawn)	n	n	n	n	n	n	x
Nc1c(-c2ccccc2)nc2ncccn12	x	n	n	x	n	x	x
CCNC(=O)N1c2ccc(OCC)cc2C(C)=CC1(C)C	n	n	n	n	n	n	x
COc1ccc(CNC(=O)C2CCN(S(=O)(=O)c3c(C)noc3/C=C/N(C)C)CC2)cc1	n	x	x	n	x	n	x
O=C(NCc1cccs1)C1CCCN1S(=O)(=O)c1ccccc1F (stereo not drawn)	n	n	n	n	n	n	x
CC(=O)NCCC(=O)Nc1cc(S(=O)(=O)N2CCCCC2)ccc1N1CCCCC1	n	n	n	x	n	n	x
O=C(CSc1nnc(-c2ccco2)c(-c2ccco2)n1)Nc1ccccc1	n	n	n	42.0	n	n	n
CCOc1ccc2c(c1)C(C)=CC(C)(C)N2C(=O)Nc1ccccc1F	n	34	n	42	n	n	n
O=C(CCl)NC1(C(F)(F)F)C(=O)Nc2c1c(=O)[nH]c(=O)n2-c1ccccc1 (stereo not drawn)	n	n	n	66.9	n	n	71.3
O=C(CSc1cccc(C(F)(F)F)c1)Nc1ccc(N2CCOCC2)cc1	n	n	n	x	n	n	x
COC(=O)CCC(=O)OC1(C)C(=O)C2=CN(CCN3CCOCC3)C(c3ccc(OC)cc3)=CC2=C(Br)C1=O (stereo not drawn)	85.9	x	x	55.7	x	n	64.8
CCC(Sc1nc(-c2cccc(OC)c2)c(C#N)c(=O)[nH]1)C(=O)Nc1nnc(C(C)C)s1 (stereo not drawn)	n	n	n	50.3	n	n	62.0
CCCCN(C(=O)c1cccc(-n2cccc2)c1)c1c(N)n(Cc2ccccc2)c(=O)[nH]c1=O	n	n	n	57.9	n	n	n
Cc1cc(O)c(Oc2cc(C)cc(O)c2O)c(O)c1	n	n	n	56	n	n	n
CC(=O)N1CCOc2ccc(S(=O)(=O)NCCc3ccc(S(N)(=O)=O)cc3)cc21	n	n	n	n	n	n	x
Nc1c(N)c2ccccc2oc1=O	n	n	n	n	n	n	x
